# Test system: Fibroblast
# Test: Multiplex assay against human fibroblast
# Format: toxicity, cell-based
# Procedure, shortened: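 Per cents of healthy-nucleus cells form the tubulin, mitochondrial-mass and membrane-permeability phenotype values. Live cells were stained at seeding with Hoechst33342, BioTracker Green Microtubule Cytoskeleton Dye, MitoTracker Red and Annexin V Alexa Fluor 680. After compound addition they were imaged on a CQ1 microscope at 37°C and 5% CO2, and CellPathfinder machine-learning gating split them into Hoechst high-intensity objects or normal cells, normal cells into healthy, pyknosed or fragmented nuclei, and pyknosed cells into mitotic or apoptotic.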
# [1] = 12 h, 1 µM, compound concentration 1 uM, replicate 1
# [2] = 12 h, 1 µM, compound concentration 1 uM, replicate 2
# [3] = 12 h, 10 µM, compound concentration 10 uM, replicate 1
# [4] = 12 h, 10 µM, compound concentration 10 uM, replicate 2
# [5] = 24 h, 1 µM, compound concentration 1 uM, replicate 1
# [6] = 24 h, 1 µM, compound concentration 1 uM, replicate 2
# [7] = 24 h, 10 µM, compound concentration 10 uM, replicate 1
# [8] = 24 h, 10 µM, compound concentration 10 uM, replicate 2
# [9] = 48 h, 1 µM, compound concentration 1 uM, replicate 1
# [10] = 48 h, 1 µM, compound concentration 1 uM, replicate 2
# [11] = 48 h, 10 µM, compound concentration 10 uM, replicate 1
# [12] = 48 h, 10 µM, compound concentration 10 uM, replicate 2
structure (smiles),measurement,setting,value
CCCCCC(O)/C=C/[C@H]1C(=O)CC(O)C1C/C=C\CCCC(=O)O (some centres undefined),Population Apoptotic (%),[1],52%
same,Population Fragmented Nuclei (%),[1],24%
same,Population Healthy Nuclei (%),[1],65%
same,Population Hoechst High Intensity Objects (%),[1],1%
same,Population Membrane Permeable-Phenotype (%),[1],0%
same,Population Mitochondria Different-Phenotype (%),[1],4%
same,Population Mitotic Cells (%),[1],47%
same,Population Normal (%),[1],98%
same,Population Pyknosed Nuclei (%),[1],10%
same,Population Tubulin-Different-Phenotype (%),[1],19%
same,Total Cell Count,[1],172
same,Population Apoptotic (%),[2],50%
same,Population Fragmented Nuclei (%),[2],40%
same,Population Healthy Nuclei (%),[2],41%
same,Population Hoechst High Intensity Objects (%),[2],2%
same,Population Membrane Permeable-Phenotype (%),[2],7%
same,Population Mitochondria Different-Phenotype (%),[2],20%
same,Population Mitotic Cells (%),[2],50%
same,Population Normal (%),[2],97%
same,Population Pyknosed Nuclei (%),[2],18%
same,Population Tubulin-Different-Phenotype (%),[2],52%
same,Total Cell Count,[2],169
same,Population Apoptotic (%),[3],42%
same,Population Fragmented Nuclei (%),[3],16%
same,Population Healthy Nuclei (%),[3],69%
same,Population Hoechst High Intensity Objects (%),[3],0%
same,Population Membrane Permeable-Phenotype (%),[3],0%
same,Population Mitochondria Different-Phenotype (%),[3],1%
same,Population Mitotic Cells (%),[3],57%
same,Population Normal (%),[3],99%
same,Population Pyknosed Nuclei (%),[3],13%
same,Population Tubulin-Different-Phenotype (%),[3],16%
same,Total Cell Count,[3],139
same,Population Apoptotic (%),[4],34%
same,Population Fragmented Nuclei (%),[4],20%
same,Population Healthy Nuclei (%),[4],56%
same,Population Hoechst High Intensity Objects (%),[4],2%
same,Population Membrane Permeable-Phenotype (%),[4],3%
same,Population Mitochondria Different-Phenotype (%),[4],7%
same,Population Mitotic Cells (%),[4],65%
same,Population Normal (%),[4],97%
same,Population Pyknosed Nuclei (%),[4],23%
same,Population Tubulin-Different-Phenotype (%),[4],41%
same,Total Cell Count,[4],101
same,Population Apoptotic (%),[5],35%
same,Population Fragmented Nuclei (%),[5],20%
same,Population Healthy Nuclei (%),[5],70%
same,Population Hoechst High Intensity Objects (%),[5],0%
same,Population Membrane Permeable-Phenotype (%),[5],0%
same,Population Mitochondria Different-Phenotype (%),[5],2%
same,Population Mitotic Cells (%),[5],64%
same,Population Normal (%),[5],99%
same,Population Pyknosed Nuclei (%),[5],8%
same,Population Tubulin-Different-Phenotype (%),[5],21%
same,Total Cell Count,[5],169
same,Population Apoptotic (%),[6],50%
same,Population Fragmented Nuclei (%),[6],41%
same,Population Healthy Nuclei (%),[6],50%
same,Population Hoechst High Intensity Objects (%),[6],1%
same,Population Membrane Permeable-Phenotype (%),[6],4%
same,Population Mitochondria Different-Phenotype (%),[6],10%
same,Population Mitotic Cells (%),[6],50%
same,Population Normal (%),[6],98%
same,Population Tubulin-Different-Phenotype (%),[6],47%
same,Total Cell Count,[6],184
same,Population Apoptotic (%),[7],61%
same,Population Fragmented Nuclei (%),[7],17%
same,Population Healthy Nuclei (%),[7],72%
same,Population Hoechst High Intensity Objects (%),[7],2%
same,Population Membrane Permeable-Phenotype (%),[7],1%
same,Population Mitochondria Different-Phenotype (%),[7],3%
same,Population Mitotic Cells (%),[7],38%
same,Population Normal (%),[7],97%
same,Population Pyknosed Nuclei (%),[7],9%
same,Population Tubulin-Different-Phenotype (%),[7],21%
same,Total Cell Count,[7],138
same,Population Apoptotic (%),[8],33%
same,Population Fragmented Nuclei (%),[8],18%
same,Population Healthy Nuclei (%),[8],59%
same,Population Hoechst High Intensity Objects (%),[8],4%
same,Population Membrane Permeable-Phenotype (%),[8],3%
same,Population Mitochondria Different-Phenotype (%),[8],1%
same,Population Mitotic Cells (%),[8],66%
same,Population Normal (%),[8],95%
same,Population Pyknosed Nuclei (%),[8],21%
same,Population Tubulin-Different-Phenotype (%),[8],29%
same,Total Cell Count,[8],101
same,Population Apoptotic (%),[9],50%
same,Population Fragmented Nuclei (%),[9],27%
same,Population Healthy Nuclei (%),[9],66%
same,Population Hoechst High Intensity Objects (%),[9],3%
same,Population Membrane Permeable-Phenotype (%),[9],0%
same,Population Mitochondria Different-Phenotype (%),[9],2%
same,Population Mitotic Cells (%),[9],50%
same,Population Normal (%),[9],96%
same,Population Pyknosed Nuclei (%),[9],5%
same,Population Tubulin-Different-Phenotype (%),[9],19%
same,Total Cell Count,[9],175
same,Population Apoptotic (%),[10],30%
same,Population Fragmented Nuclei (%),[10],47%
same,Population Healthy Nuclei (%),[10],46%
same,Population Hoechst High Intensity Objects (%),[10],2%
same,Population Membrane Permeable-Phenotype (%),[10],3%
same,Population Mitochondria Different-Phenotype (%),[10],7%
same,Population Mitotic Cells (%),[10],70%
same,Population Normal (%),[10],97%
same,Population Tubulin-Different-Phenotype (%),[10],42%
same,Total Cell Count,[10],186
same,Population Apoptotic (%),[11],63%
same,Population Fragmented Nuclei (%),[11],17%
same,Population Healthy Nuclei (%),[11],74%
same,Population Hoechst High Intensity Objects (%),[11],4%
same,Population Membrane Permeable-Phenotype (%),[11],0%
same,Population Mitochondria Different-Phenotype (%),[11],0%
same,Population Mitotic Cells (%),[11],36%
same,Population Normal (%),[11],95%
same,Population Pyknosed Nuclei (%),[11],8%
same,Population Tubulin-Different-Phenotype (%),[11],14%
same,Total Cell Count,[11],141
same,Population Apoptotic (%),[12],33%
same,Population Fragmented Nuclei (%),[12],30%
same,Population Healthy Nuclei (%),[12],61%
same,Population Hoechst High Intensity Objects (%),[12],0%
same,Population Membrane Permeable-Phenotype (%),[12],6%
same,Population Mitochondria Different-Phenotype (%),[12],3%
same,Population Mitotic Cells (%),[12],66%
same,Population Normal (%),[12],99%
same,Population Tubulin-Different-Phenotype (%),[12],47%
same,Total Cell Count,[12],104

# From ChEMBL document CHEMBL5058577, “EUbOPEN Chemogenomics Library 2 (Multiplex)” (2022)
